{"source": "ChEMBL document CHEMBL1138064", "about": "“Discovery of N-[(3R)-1-azabicyclo[2.2.2]oct-3-yl]furo[2,3-c]pyridine-5-carboxamide, an agonist of the alpha7 nicotinic acetylcholine receptor, for the potential treatment of cognitive deficits in schizophrenia: synthesis and structure--activity relationship” (J Med Chem, 2006)", "key": {"[1]": {"molecular_target": "Prostaglandin G/H synthase 1 (Homo sapiens) (UniProt P23219)", "experiment": "Inhibition of COX1 at 1 uM"}, "[2]": {"experiment": "Volume of distribution in rat at 5 mg/kg", "assay_type": "ADME, organism-based", "parameters": "dose 5 mg/kg", "settings": "in vivo, read-out: Vdss"}, "[3]": {"molecular_target": "Mu-type opioid receptor (Homo sapiens) (UniProt P35372)", "experiment": "Inhibition of human mu opioid receptor at 1 uM"}, "[4]": {"molecular_target": "Endothelin-1 receptor (Homo sapiens) (UniProt P25101)", "sequence (P25101 whole entry)": "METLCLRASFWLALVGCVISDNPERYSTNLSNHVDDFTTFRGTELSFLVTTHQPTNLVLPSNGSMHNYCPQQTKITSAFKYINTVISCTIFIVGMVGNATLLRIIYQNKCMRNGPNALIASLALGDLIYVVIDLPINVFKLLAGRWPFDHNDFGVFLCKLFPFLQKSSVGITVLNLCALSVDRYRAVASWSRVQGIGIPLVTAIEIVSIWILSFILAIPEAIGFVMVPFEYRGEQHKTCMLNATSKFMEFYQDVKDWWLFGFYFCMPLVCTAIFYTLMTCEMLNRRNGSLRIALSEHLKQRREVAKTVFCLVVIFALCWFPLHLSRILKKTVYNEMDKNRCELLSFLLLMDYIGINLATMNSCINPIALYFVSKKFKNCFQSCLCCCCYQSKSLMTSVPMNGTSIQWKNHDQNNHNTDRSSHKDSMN", "experiment": "Inhibition of human ETA receptor at 1 uM"}, "[5]": {"molecular_target": "Vasoactive intestinal polypeptide receptor 1 (Homo sapiens) (UniProt P32241)", "experiment": "Inhibition of VIP1 receptor at 1 uM"}, "[6]": {"molecular_target": "Endothelin-converting enzyme 1 (Homo sapiens) (UniProt P42892)", "experiment": "Inhibition of ECE at 1 uM"}, "[7]": {"molecular_target": "Nociceptin receptor (Homo sapiens) (UniProt P41146)", "experiment": "Inhibition of ORL1 receptor at 1 uM"}, "[8]": {"molecular_target": "Neuronal acetylcholine receptor subunit alpha-7 (Rattus norvegicus, UniProt Q05941)", "experiment": "Displacement of [3H]MLA from alpha-7 nAChR in Sprague-Dawley rat brain homogenates", "assay_type": "tissue-based", "method_in_brief": "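Rat brain homogenate binding assay with [3H]MLA as radioligand. Values are the average of two or more experiments.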"}, "[9]": {"molecular_target": "D(1A) dopamine receptor (Homo sapiens) (UniProt P21728)", "experiment": "Inhibition of D1 receptor at 1 uM"}, "[10]": {"molecular_target": "Adenosine receptor A1 (Homo sapiens) (UniProt P30542)", "sequence (P30542 whole entry)": "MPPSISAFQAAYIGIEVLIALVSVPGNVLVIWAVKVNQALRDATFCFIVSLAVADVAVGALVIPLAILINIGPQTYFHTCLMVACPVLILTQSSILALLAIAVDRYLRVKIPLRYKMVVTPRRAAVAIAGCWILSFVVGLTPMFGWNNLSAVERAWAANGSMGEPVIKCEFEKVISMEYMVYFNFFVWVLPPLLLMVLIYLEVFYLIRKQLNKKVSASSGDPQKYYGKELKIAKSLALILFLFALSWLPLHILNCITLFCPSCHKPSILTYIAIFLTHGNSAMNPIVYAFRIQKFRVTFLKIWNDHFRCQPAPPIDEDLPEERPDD", "experiment": "Inhibition of adenosine A1 receptor at 1 uM"}, "[11]": {"molecular_target": "Neuronal acetylcholine receptor subunit alpha-7 (Rattus norvegicus) (UniProt Q05941)", "experiment": "Activity at alpha-7 nAChR in Sprague-Dawley rat hippocampal neurons assessed as induction of MLA-inhibited desensitizing inward current at 3 uM relative to (-)-nicotine", "assay_type": "functional, tissue-based", "parameters": "scale not given: the % may be the effect or the level left", "settings": "Hippocampus", "method_in_brief": "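Rat hippocampal neurons were recorded by whole-cell patch clamp with rapid agonist application. Desensitizing inward currents were measured, and α7 mediation was tested with MLA (10 nM), n = 3.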"}, "[12]": {"molecular_target": "5-hydroxytryptamine receptor 2A (Homo sapiens) (UniProt P28223)", "experiment": "Inhibition of 5HT2A receptor at 1 uM"}, "[13]": {"molecular_target": "D(4) dopamine receptor (Homo sapiens) (UniProt P21917)", "sequence (P21917 whole entry)": "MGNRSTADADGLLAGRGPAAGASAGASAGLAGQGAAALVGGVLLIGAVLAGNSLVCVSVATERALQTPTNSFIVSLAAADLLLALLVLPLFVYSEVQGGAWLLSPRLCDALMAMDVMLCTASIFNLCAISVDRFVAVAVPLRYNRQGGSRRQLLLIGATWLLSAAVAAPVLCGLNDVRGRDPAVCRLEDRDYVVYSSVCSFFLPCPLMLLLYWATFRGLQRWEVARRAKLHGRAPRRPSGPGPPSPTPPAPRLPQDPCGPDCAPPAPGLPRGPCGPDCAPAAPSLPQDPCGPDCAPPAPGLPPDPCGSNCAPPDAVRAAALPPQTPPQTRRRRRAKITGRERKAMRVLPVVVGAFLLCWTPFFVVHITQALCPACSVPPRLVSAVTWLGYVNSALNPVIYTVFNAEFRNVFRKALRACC", "experiment": "Inhibition of D4.4 receptor at 1 uM"}, "Homo sapiens [14]": {"organism": "Homo sapiens", "experiment": "Inhibition of phospholipase C at 1 uM"}, "[15]": {"molecular_target": "Sodium-dependent noradrenaline transporter (Homo sapiens) (UniProt P23975)", "experiment": "Inhibition of human NE transporter at 1 uM"}, "[16]": {"molecular_target": "Phosphodiesterase 4 (Homo sapiens) (UniProt P27815+Q08499+Q07343+Q08493)", "experiment": "Inhibition of PDE4 at 1 uM", "assay_type": "protein assay"}, "[17]": {"molecular_target": "Muscarinic acetylcholine receptor M5 (Homo sapiens) (UniProt P08912)", "sequence (P08912 whole entry)": "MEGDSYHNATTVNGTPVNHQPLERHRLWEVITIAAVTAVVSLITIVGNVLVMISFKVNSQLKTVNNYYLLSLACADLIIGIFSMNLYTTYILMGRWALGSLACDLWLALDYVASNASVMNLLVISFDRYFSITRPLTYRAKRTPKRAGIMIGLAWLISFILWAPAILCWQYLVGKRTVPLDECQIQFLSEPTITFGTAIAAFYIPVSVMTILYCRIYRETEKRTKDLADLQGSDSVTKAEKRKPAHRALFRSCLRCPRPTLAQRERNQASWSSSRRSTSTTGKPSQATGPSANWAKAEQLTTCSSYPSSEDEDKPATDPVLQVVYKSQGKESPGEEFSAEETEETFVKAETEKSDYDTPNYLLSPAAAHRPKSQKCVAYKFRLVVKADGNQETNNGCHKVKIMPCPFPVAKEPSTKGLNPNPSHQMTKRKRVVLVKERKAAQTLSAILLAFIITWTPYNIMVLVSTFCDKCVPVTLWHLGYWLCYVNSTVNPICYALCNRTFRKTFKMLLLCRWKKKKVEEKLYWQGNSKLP", "experiment": "Inhibition of M5 receptor at 1 uM"}, "Homo sapiens [18]": {"organism": "Homo sapiens", "experiment": "Inhibition of potassium channel V type at 1 uM"}, "Homo sapiens [19]": {"organism": "Homo sapiens", "experiment": "Inhibition of GABA receptor at 1 uM"}, "[20]": {"molecular_target": "Nitric oxide synthase, inducible (Homo sapiens) (UniProt P35228)", "experiment": "Inhibition of Nitric oxide synthase, inducible at 1 uM"}, "[21]": {"molecular_target": "Soluble guanylate cyclase (Homo sapiens) (UniProt Q02153+O75343+P33402+Q02108)", "experiment": "Inhibition of stimulated guanylate cyclase at 1 uM", "assay_type": "protein-complex assay"}, "hERG": {"molecular_target": "hERG (Homo sapiens, UniProt Q12809)", "experiment": "Inhibition of hERG expressed in HEK293 cells at 20 uM by patch clamp assay", "assay_type": "toxicity, cell-based", "settings": "HEK293 cells that express hERG", "method_in_brief": "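hERG current (IKr) in HEK cells recorded by patch clamp; compound applied at 2 and 20 µM; % block of current reported at each concentration.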"}, "[22]": {"molecular_target": "Cathepsin G (Homo sapiens) (UniProt P08311)", "experiment": "Inhibition of cathepsin G at 1 uM"}, "[23]": {"molecular_target": "Gastrin/cholecystokinin type B receptor (Homo sapiens) (UniProt P32239)", "experiment": "Inhibition of CCK2 receptor at 1 uM"}, "[24]": {"molecular_target": "Adenosine A2 receptor (Homo sapiens) (UniProt P29275+P29274)", "experiment": "Inhibition of adenosine A2 receptor at 1 uM", "assay_type": "protein assay"}, "Homo sapiens [25]": {"organism": "Homo sapiens", "experiment": "Inhibition of elastase at 1 uM"}, "[26]": {"molecular_target": "Kappa-type opioid receptor (Homo sapiens) (UniProt P41145)", "experiment": "Inhibition of human kappa opioid receptor at 1 uM"}, "[27]": {"molecular_target": "D(1B) dopamine receptor (Homo sapiens) (UniProt P21918)", "sequence (P21918 whole entry)": "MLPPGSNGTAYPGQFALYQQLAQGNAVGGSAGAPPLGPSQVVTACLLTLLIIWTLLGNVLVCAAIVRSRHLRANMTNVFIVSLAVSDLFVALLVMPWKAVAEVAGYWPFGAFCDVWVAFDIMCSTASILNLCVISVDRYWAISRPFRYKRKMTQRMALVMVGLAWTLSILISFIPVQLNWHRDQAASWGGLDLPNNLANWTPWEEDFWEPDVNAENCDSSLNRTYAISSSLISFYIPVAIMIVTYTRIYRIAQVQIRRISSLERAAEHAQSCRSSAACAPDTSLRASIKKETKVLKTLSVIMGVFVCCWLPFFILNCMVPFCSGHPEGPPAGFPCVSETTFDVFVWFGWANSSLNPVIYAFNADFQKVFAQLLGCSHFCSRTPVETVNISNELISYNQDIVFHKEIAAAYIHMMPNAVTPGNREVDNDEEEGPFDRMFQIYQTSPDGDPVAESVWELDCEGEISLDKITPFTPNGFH", "experiment": "Inhibition of D5 receptor at 1 uM"}, "[28]": {"molecular_target": "5-hydroxytryptamine receptor 1A (Homo sapiens) (UniProt P08908)", "experiment": "Inhibition of 5HT1A receptor at 1 uM"}, "[29]": {"experiment": "Clearance in rat constant infusion model", "assay_type": "ADME, organism-based", "settings": "in vivo, iv", "method_in_brief": "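Clearance determined in a rat constant infusion model.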"}, "[30]": {"molecular_target": "Platelet-derived growth factor receptor (Homo sapiens) (UniProt P09619+P16234)", "experiment": "Inhibition of PDGF receptor at 1 uM", "assay_type": "protein-complex assay"}, "[31]": {"molecular_target": "Type-1 angiotensin II receptor (Homo sapiens) (UniProt P30556)", "experiment": "Inhibition of AT1 receptor at 1 uM"}, "[32]": {"molecular_target": "Cholecystokinin receptor type A (Homo sapiens) (UniProt P32238)", "sequence (P32238 whole entry)": "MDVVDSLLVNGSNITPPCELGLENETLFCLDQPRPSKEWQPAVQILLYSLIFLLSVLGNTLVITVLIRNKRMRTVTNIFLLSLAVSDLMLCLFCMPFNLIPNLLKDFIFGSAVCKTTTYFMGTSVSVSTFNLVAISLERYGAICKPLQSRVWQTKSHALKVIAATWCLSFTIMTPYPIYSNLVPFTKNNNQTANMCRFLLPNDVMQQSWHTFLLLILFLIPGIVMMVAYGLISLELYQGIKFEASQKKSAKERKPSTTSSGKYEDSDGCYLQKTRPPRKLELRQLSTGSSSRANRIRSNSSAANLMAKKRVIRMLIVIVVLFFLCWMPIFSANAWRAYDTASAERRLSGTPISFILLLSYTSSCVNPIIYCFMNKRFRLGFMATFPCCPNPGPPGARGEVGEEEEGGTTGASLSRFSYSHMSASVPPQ", "experiment": "Inhibition of CCK1 receptor at 1 uM"}, "[33]": {"molecular_target": "5-hydroxytryptamine receptor 1B (Homo sapiens) (UniProt P28222)", "experiment": "Inhibition of 5HT1B receptor at 1 uM"}, "[34]": {"molecular_target": "C-X-C chemokine receptor type 2 (Homo sapiens) (UniProt P25025)", "experiment": "Inhibition of CXCR2 at 1 uM"}, "[35]": {"molecular_target": "Neuromedin-K receptor (Homo sapiens) (UniProt P29371)", "experiment": "Inhibition of NK3 receptor at 1 uM"}, "[36]": {"molecular_target": "5-hydroxytryptamine receptor 5A (Homo sapiens) (UniProt P47898)", "sequence (P47898 whole entry)": "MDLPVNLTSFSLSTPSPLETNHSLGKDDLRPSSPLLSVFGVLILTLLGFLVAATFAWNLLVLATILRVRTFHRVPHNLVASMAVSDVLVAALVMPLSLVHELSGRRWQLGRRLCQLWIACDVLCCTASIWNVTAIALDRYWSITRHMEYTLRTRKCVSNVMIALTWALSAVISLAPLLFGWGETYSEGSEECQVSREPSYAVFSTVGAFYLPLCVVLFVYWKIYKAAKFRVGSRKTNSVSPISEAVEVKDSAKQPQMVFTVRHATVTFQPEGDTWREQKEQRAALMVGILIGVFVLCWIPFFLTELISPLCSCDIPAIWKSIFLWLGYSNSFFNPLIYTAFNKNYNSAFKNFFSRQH", "experiment": "Inhibition of 5HT5A receptor at 1 uM"}, "[37]": {"molecular_target": "Acetylcholine receptor; alpha1/beta1/delta/gamma (Homo sapiens, UniProt P02708+P07510+P11230+Q07001)", "sequence (P02708 whole entry)": "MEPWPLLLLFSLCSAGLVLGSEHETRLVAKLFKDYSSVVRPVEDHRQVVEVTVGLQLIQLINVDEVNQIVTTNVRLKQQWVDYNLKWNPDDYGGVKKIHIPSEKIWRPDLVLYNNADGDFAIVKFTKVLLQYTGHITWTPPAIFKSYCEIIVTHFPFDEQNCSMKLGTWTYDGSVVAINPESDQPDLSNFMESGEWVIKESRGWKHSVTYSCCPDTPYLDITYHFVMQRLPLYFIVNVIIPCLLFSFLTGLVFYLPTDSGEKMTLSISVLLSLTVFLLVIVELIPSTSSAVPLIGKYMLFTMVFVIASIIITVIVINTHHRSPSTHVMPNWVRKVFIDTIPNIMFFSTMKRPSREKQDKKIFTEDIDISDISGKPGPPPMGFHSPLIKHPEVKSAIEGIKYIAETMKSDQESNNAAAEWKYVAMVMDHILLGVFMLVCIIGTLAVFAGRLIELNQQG", "sequence (P07510 whole entry)": "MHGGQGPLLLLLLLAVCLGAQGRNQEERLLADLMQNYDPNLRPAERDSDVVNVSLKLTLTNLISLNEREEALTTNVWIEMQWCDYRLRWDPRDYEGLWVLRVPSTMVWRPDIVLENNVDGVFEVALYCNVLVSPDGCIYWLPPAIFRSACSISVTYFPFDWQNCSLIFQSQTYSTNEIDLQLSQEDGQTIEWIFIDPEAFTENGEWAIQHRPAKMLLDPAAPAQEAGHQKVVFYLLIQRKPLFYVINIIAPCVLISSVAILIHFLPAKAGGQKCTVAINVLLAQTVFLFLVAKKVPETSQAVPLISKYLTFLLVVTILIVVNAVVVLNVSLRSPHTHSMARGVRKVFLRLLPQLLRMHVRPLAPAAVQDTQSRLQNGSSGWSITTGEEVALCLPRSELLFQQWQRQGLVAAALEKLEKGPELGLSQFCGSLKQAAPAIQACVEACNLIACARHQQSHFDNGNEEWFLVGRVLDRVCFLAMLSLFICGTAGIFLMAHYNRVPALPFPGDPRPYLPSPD", "sequence (P11230 whole entry)": "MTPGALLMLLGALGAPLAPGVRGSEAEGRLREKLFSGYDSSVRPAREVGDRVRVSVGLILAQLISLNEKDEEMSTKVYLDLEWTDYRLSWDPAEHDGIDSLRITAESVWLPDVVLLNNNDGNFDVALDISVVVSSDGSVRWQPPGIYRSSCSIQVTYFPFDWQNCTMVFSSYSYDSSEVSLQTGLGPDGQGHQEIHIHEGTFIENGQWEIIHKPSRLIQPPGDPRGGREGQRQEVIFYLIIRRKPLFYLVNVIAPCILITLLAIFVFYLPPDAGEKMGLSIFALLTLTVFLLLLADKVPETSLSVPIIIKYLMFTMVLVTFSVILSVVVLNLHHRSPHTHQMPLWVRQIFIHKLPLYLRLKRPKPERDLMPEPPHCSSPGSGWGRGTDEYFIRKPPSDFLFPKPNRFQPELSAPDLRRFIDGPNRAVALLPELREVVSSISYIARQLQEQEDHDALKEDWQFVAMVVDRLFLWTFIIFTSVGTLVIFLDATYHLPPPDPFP", "sequence (Q07001 whole entry)": "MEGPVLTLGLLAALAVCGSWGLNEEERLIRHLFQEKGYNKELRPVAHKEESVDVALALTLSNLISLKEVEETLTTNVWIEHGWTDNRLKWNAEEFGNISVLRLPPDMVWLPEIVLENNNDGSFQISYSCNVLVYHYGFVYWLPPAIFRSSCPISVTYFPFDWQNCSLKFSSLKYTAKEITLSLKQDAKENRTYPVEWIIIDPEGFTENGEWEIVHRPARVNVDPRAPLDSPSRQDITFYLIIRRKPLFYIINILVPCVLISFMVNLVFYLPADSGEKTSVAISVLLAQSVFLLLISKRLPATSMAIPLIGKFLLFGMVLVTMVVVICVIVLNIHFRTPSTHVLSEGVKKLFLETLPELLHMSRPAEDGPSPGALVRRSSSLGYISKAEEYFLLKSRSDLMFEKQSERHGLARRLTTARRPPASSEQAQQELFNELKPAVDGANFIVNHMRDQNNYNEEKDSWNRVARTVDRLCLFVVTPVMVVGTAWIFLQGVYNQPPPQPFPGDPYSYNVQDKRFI", "experiment": "Inhibition of alpha-1-beta-1-gamma-delta nAChR expressed in TE671cells by FLIPR assay", "assay_type": "functional, cell-based, TE-671", "method_in_brief": "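Functional FLIPR read-out in TE671 cells expressing native muscle-type α1β1γδ nAChR, cell-based; tested for agonist and antagonist activity; IC50 in µM.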"}, "[38]": {"molecular_target": "GABA-A receptor; anion channel (Homo sapiens) (UniProt P14867+P47870+P18507+P28472+P48169+Q99928+Q9UN88+P34903+O00591+O14764+Q8N1C3+P18505+P78334+P47869+P31644+Q16445)", "experiment": "Inhibition of central BZD receptor at 1 uM", "assay_type": "protein-complex assay"}, "[39]": {"molecular_target": "Beta-2 adrenergic receptor (Homo sapiens) (UniProt P07550)", "experiment": "Inhibition of adrenergic beta-2 receptor at 1 uM"}, "[40]": {"molecular_target": "Serotonin 3 (5-HT3) receptor", "experiment": "Activity at 5HT3 receptor expressed in SHEP1 cells by FLIPR assay", "assay_type": "functional, cell-based, Homo sapiens", "method_in_brief": "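Cell-based FLIPR functional assay in SH-EP1 cells expressing 5-HT3.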"}, "[41]": {"experiment": "Clearance in rat at 5 mg/kg", "assay_type": "ADME, organism-based", "parameters": "dose 5 mg/kg", "settings": "in vivo"}, "[42]": {"experiment": "Half life in human liver microsome", "assay_type": "ADME", "settings": "liver microsomes"}, "[43]": {"experiment": "Ratio of drug level in brain against plasma in rat by MBUA method after 60 min", "assay_type": "ADME, organism-based", "settings": "brain and plasma"}}}
{"compound": "O=C(N[C@H]1CN2CCC1CC2)c1cc2ccoc2cn1", "note": "[PHA-543613]", "values": [{"measurement": "inhibition", "setting": "[1]", "result": "< 10", "unit": "%"}, {"measurement": "Vd", "setting": "[2]", "result": 1.8, "unit": "L/kg"}, {"measurement": "inhibition", "setting": "[3]", "result": "< 10", "unit": "%"}, {"measurement": "inhibition", "setting": "[4]", "result": "< 10", "unit": "%"}, {"measurement": "inhibition", "setting": "[5]", "result": "< 10", "unit": "%"}, {"measurement": "inhibition", "setting": "[6]", "result": "< 10", "unit": "%"}, {"measurement": "inhibition", "setting": "[7]", "result": "< 10", "unit": "%"}, {"measurement": "Ki", "setting": "[8]", "result": 8.8, "unit": "nM"}, {"measurement": "inhibition", "setting": "[9]", "result": "< 10", "unit": "%"}, {"measurement": "inhibition", "setting": "[10]", "result": "< 10", "unit": "%"}, {"measurement": "Activity", "setting": "[11]", "result": 103, "unit": "%"}, {"measurement": "inhibition", "setting": "[12]", "result": "< 10", "unit": "%"}, {"measurement": "inhibition", "setting": "[13]", "result": 10, "unit": "%"}, {"measurement": "inhibition", "setting": "Homo sapiens [14]", "result": "< 10", "unit": "%"}, {"measurement": "inhibition", "setting": "[15]", "result": "< 10", "unit": "%"}, {"measurement": "inhibition", "setting": "[16]", "result": "< 10", "unit": "%"}, {"measurement": "inhibition", "setting": "[17]", "result": "< 10", "unit": "%"}, {"measurement": "inhibition", "setting": "Homo sapiens [18]", "result": "< 10", "unit": "%"}, {"measurement": "inhibition", "setting": "Homo sapiens [19]", "result": "< 10", "unit": "%"}, {"measurement": "inhibition", "setting": "[20]", "result": "< 10", "unit": "%"}, {"measurement": "inhibition", "setting": "[21]", "result": "< 10", "unit": "%"}, {"measurement": "inhibition at 20 µM", "setting": "hERG", "result": 29, "unit": "%"}, {"measurement": "inhibition", "setting": "[22]", "result": 15, "unit": "%"}, {"measurement": "inhibition", "setting": "[23]", "result": "< 10", "unit": "%"}, {"measurement": "inhibition", "setting": "[24]", "result": "< 10", "unit": "%"}, {"measurement": "inhibition", "setting": "Homo sapiens [25]", "result": 22, "unit": "%"}, {"measurement": "inhibition", "setting": "[26]", "result": "< 10", "unit": "%"}, {"measurement": "inhibition", "setting": "[27]", "result": "< 10", "unit": "%"}, {"measurement": "inhibition", "setting": "[28]", "result": "< 10", "unit": "%"}, {"measurement": "clearance", "setting": "[29]", "result": 50, "unit": "mL/min/kg"}, {"measurement": "inhibition", "setting": "[30]", "result": "< 10", "unit": "%"}, {"measurement": "inhibition", "setting": "[31]", "result": 16, "unit": "%"}, {"measurement": "inhibition", "setting": "[32]", "result": "< 10", "unit": "%"}, {"measurement": "inhibition", "setting": "[33]", "result": "< 10", "unit": "%"}, {"measurement": "inhibition", "setting": "[34]", "result": "< 10", "unit": "%"}, {"measurement": "inhibition", "setting": "[35]", "result": "< 10", "unit": "%"}, {"measurement": "inhibition", "setting": "[36]", "result": "< 10", "unit": "%"}, {"measurement": "IC50", "setting": "[37]", "result": "> 100000", "unit": "nM"}, {"measurement": "inhibition", "setting": "[38]", "result": "< 10", "unit": "%"}, {"measurement": "inhibition", "setting": "[39]", "result": "< 10", "unit": "%"}, {"measurement": "Ki", "setting": "[40]", "result": 628, "unit": "nM"}, {"measurement": "clearance", "setting": "[41]", "result": 33.3, "unit": "mL/min/kg"}, {"measurement": "half-life", "setting": "[42]", "result": "> 2", "unit": "h"}, {"measurement": "Kp at 1 h", "setting": "[43]", "result": 1.5}]}
